Assay outcomes as filed in PubChem BioAssay.
Lmaj promast – Leishmania major promastigote growth inhibition; Leishmania major promastigotes, resazurin fluorescence viability; inhibition, % at 10 µM; 200,000 compounds, 9% hits; in the data active = inhibition above about 50%;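 also: promastigotes grown with compound for 44 hours at 28 °C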
T cruzi repl – blocks replication of Trypanosoma cruzi; 300,000 compounds, 1.4% hits; inhibition, % (test concentration not listed); T. cruzi beta-gal in NIH3T3, luminescence, 90 h;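 active = mean inhibition across valid replicates above about 55%, limit read from the data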;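 also: signal also drops with host cell toxicity which is not excluded here; 0% = plate median of DMSO wells and 100% = zero luminescence signal; higher percent means less beta-gal luminescence so fewer parasites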
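Material: NIH/3T3 host cells with β-galactosidase reporter T. cruzi; Input: 5,000 host fibroblasts per well; Medium: DMEM, 2% fetal bovine serum; Compound: 50 nL DMSO compound solution per well; Schedule: 3 h host attachment, then at least 90 h co-culture; Detection: luminescent β-galactosidase signal after 60 min lysis.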
Redox H2O2 prof – compounds producing H2O2 with reducing agent – biochemical, NIH compound library profiling, artefact control for MLSCN library redox annotation, primary screen; 200,000 compounds, 0.03% hits; activation, % at 10 µM; DTT-dependent redox cycling H2O2, phenol red/HRP absorbance; 100% = 100 µM peroxide control, 0% = buffer; AID 878;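 active = activation of at least 50% relative to the plate's high and low controls in the primary single-dose screen; inactive = activation below 50%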;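 also: compound incubated with DTT at 0.8 mM final as the reducing agent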
Hep lipid drop – modulators of hepatic lipid droplet formation; 240,000 compounds, 0.4% hits; inhibition, % at 6.5 µM; AML12 mouse hepatocytes, oleate lipid droplets, BODIPY imaging;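 active = lipid droplet intensity inhibited by at least 50%, with more than 500 cells counted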
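Material – AML12 mouse liver cells · Also added – oleate loading, 100 µM · Compound dosing – 6.5 µM single-point dosing · Times – overnight treatment with compound plus oleate · Measured by – fluorescence imaging, 20x objective, two fields per well · Read-out – percent inhibition of filter-corrected integrated lipid droplet intensity per well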
MPTP inh – blocks calcium-induced mitochondrial swelling | isolated mouse mitochondria, Ca2+ swelling absorbance, 30 min | inhibition, % at 10 µM | 360,000 compounds, 1.4% hits;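 active = inhibition of 50% or more, scaled per plate between neutral and stimulator controls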;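 also: 0% = DMSO wells given calcium and 100% = 1 mM EGTA wells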
MPTP counter – mitochondrial membrane potential, counter-screen; shares compounds with MPTP inh; isolated mitochondria, Rhodamine 123 fluorescence; inhibition, % at 10 µM; 5,000 compounds, 78% hits; AID 624504; in the data active = inhibition above about 22%;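 also: 0% = DMSO vehicle and 100% = positive control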
MPTP abs DR – dose response confirmation of mitochondrial permeability transition pore inhibitors | shares compounds with MPTP inh | isolated mitochondria swelling, absorbance | IC50, µM | 780 compounds, 58% hits; in the data active = IC50 below about 20 µM
MPTP cs DR – MPTP inhibitor counter-screen activity, dose response | shares compounds with MPTP inh | isolated mitochondria counterscreen, fluorescence read-out | IC50, µM | 780 compounds, 49% hits | AID 651564; in the data active = IC50 below about 80 µM
* marks the source's active call; other numbers are inactive results; i = inactive; · = no result shown. This excerpt belongs to a sample that is enriched for hits.

SMILES	Lmaj promast	T cruzi repl	Redox H2O2 prof	Hep lipid drop	MPTP inh	MPTP counter	others
COC(=O)c1cc(CSc2nc3ccccc3c(=O)n2C)oc1C	·	-13.1	·	-17.9	84.2*	93.4*
CCOc1ccc(OCc2cccc(C(=O)Nc3ccc(CN4CCCCC4)cc3)c2)cc1	96.2*	25.7	1.2	-62.2	87.4*	-11.9	MPTP abs DR=2.37*;MPTP cs DR=43*
Clc1ccc2c(N/N=C/c3cccc(Br)c3)ccnc2c1	100.4*	51.1	·	6.8	62.3*	94.4*
O=C(CSc1nc2cc(Cl)ccc2o1)Nc1ccc(N2CCOCC2)cc1	-3.0	0.6	0.4	·	50.9*	67.6*
Cc1ccc(C(NC(=O)C2CCCCC2)c2c(O)ccc3ccccc23)cc1 (stereo not drawn)	97.4*	44.5	0.4	57.3*	99.4*	80.4*
COc1cc(C2SCCS2)cc(Br)c1Oc1ncccc1[N+](=O)[O-]	·	1.8	·	-41.0	58.3*	32.6*
CC1(C)CC(=O)C2=C(C1)NC1=C(C(=O)c3ccccc31)C2c1ccc(Cl)cc1 (stereo not drawn)	59.7*	31.1	0.6	3.5	98.5*	51.9*
Cc1ccc(NC(=S)Nc2ccc(OC(F)F)c(Cl)c2)cc1Cl	7.1	13.4	-0.3	-97.4	94.7*	91.7*
Cc1cccc(OCCCSc2nc3ccccc3[nH]2)c1	4.3	7.4	-3.9	·	50.6*	63.6*
O=C(CNC(=O)c1cccc(Br)c1)N/N=C/c1cccs1	·	-2.5	·	-7.0	0.7	·
COc1ccc(N(CC(O)Cn2c3ccccc3c3ccccc32)S(=O)(=O)c2ccccc2)cc1 (stereo not drawn)	30.5	16.6	2.4	·	1.4	·
O=C(Nc1ccc(Cl)cc1)C1C2CCC3C(CCC21)C3(Cl)Cl (stereo not drawn)	-4.7	·	0.8	·	5.1	·
O=[N+]([O-])c1ccc(CN2CCCCCC2)cc1	·	-9.1	·	-2.5	0.2	·
CCc1ccc2nc3sc(C(=O)N4CCc5ccccc54)c(N)c3cc2c1	-3.5	-22.1	0.4	-6.5	·	·
O=C(COC(=O)c1cccc(OC(F)F)c1)Nc1cccc(S(=O)(=O)N2CCCC2)c1	·	·	·	·	0.1	·
Cc1cc(Cl)ccc1NC(=S)NCCC(c1ccccc1)c1ccccc1	30.1	30.6	2.0	-36.0	99.6*	97.2*
O=C1OC(c2ccc(F)cc2)=C/C1=C\c1ccc(O)cc1	·	-8.2	·	11.2	4.2	·
CCOc1cc(S(=O)(=O)NCc2ccncc2)ccc1Cl	11.0	-64.9	-0.1	-47.7	100.3*	100.9*
CCCNCC1COc2ccccc2O1 (stereo not drawn)	39.3	-12.1	0.8	16.8	·	·
FC(F)(F)c1cc(-c2ccccc2)nc(N2CCCCC2)n1	-4.6	7.5	1.1	-0.1	67.3*	-2.3	MPTP abs DR=i;MPTP cs DR=>80
CCOc1ccc(CCNC(=O)c2cc([N+](=O)[O-])ccc2N2CCOCC2)cc1OCC	·	9.1	·	0.3	-0.2	·
Cc1cc2oc(C(=O)Nc3ccc(S(=O)(=O)N4CCCC(C)C4)cc3)cc(=O)c2cc1Cl (stereo not drawn)	39.0	2.0	0.8	-4.6	73.4*	6.7	MPTP abs DR=>100;MPTP cs DR=<2.5*
NC(=S)N=Nc1c(O)n(CCCl)c2ccc(Br)cc12	·	24.9	·	-2.8	3.9	·
Cc1csc2ncnc(NCCc3ccccn3)c12	25.6	-26.2	-1.4	-9.5	86.9*	69.5*
Cc1ccc(C)c(OCCC(=O)OCC(=O)Nc2cc(S(=O)(=O)N3CCCCC3)ccc2C)c1	·	·	·	·	-0.8	·
SMILES	Lmaj promast	T cruzi repl	Redox H2O2 prof	Hep lipid drop	MPTP inh	MPTP counter	others
COc1ccccc1N1CCN(C(=O)CCCCCn2c(=O)[nH]c3ccsc3c2=O)CC1	-4.7	-0.3	0.3	9.2	1.7	·
O=C(Nc1ccncc1)Nc1cccc(C(F)(F)F)c1	·	41.0	·	3.2	81.1*	99.4*
COCc1cccc(NC(=O)Cc2cccc3ccccc23)c1	7.5	-4.4	-1.3	-18.6	-0.6	·
CCN(Cc1ccncc1)Cc1ccc(OC)cc1OC	·	5.8	·	0.8	1.8	·
O=C(/C=C/c1c(Cl)cccc1Cl)Nc1ccncc1	97.7*	21.1	0.0	·	61.5*	57.0*
O=C(Nc1cccc(C(F)(F)F)c1)OCCN1CCN(Cc2ccccc2)CCC1=O	4.8	-0.9	0.4	-4.0	98.3*	89.8*
COc1ccccc1NC(=O)Nc1ccc(F)c(F)c1	15.6	-10.2	-0.8	-4.2	80.6*	68.4*
COc1ccc(C(NC(C)=O)c2ccc3cccnc3c2O)c(OC)c1 (stereo not drawn)	·	52.8	·	·	1.1	·
O=c1[nH]c(-c2ccc(F)cc2)nc2c1sc(=S)n2-c1ccccc1	14.4	-11.8	-0.1	-0.1	55.6*	8.1	MPTP abs DR=i;MPTP cs DR=<2.5*
CNCc1ccccc1Sc1cccc2ccccc12	79.2*	-20.4	0.0	-2.2	93.1*	20.3*
O=C(Nc1nnc(-c2ccccc2Cl)o1)c1nc2ccccc2s1	-5.6	-2.4	-2.9	-10.6	95.9*	-8.9
Cc1c(Cl)c([N+](=O)[O-])nn1CCCC(=O)Nc1cc(Oc2ccccc2)cc([N+](=O)[O-])c1	8.7	33.9	0.9	-1.7	85.0*	83.5*
Cc1cc(NC(=O)Nc2ccccc2F)ccc1Br	1.2	23.6	0.3	3.0	84.1*	90.6*
N#Cc1c(NC(=O)COC(=O)c2ccc(F)cc2)sc2c1CCC2	-16.1	-5.9	-4.1	·	0.9	·
CC(C)N1CCc2c(sc(NC(=O)c3ccc4ccccc4c3)c2C(N)=O)C1	·	39.3	·	-6.0	0.3	·
CCN(Cc1ccccc1)CC(O)COC(c1ccc(OC)cc1)c1ccc(OC)cc1 (stereo not drawn)	·	43.4	·	0.6	79.3*	0.1	MPTP abs DR=>100;MPTP cs DR=54.3*
Cc1ccc(-n2nc(-c3ccccc3)cc2Nc2ccccc2N)cc1	7.8	16.0	0.1	-1.8	0.8	·
CC(=O)Nc1ccc(S(=O)(=O)N2CCC(N3CCCCC3)CC2)cc1	·	-1.5	·	-3.3	-0.6	·
C=CCNC(=O)N1CCC(n2nccc2NC(=O)CCCc2ccccc2)CC1	·	-3.1	·	-33.3	-0.7	·
